DNMT1 inh = DNMT1 (human) enzyme inhibition | P26358 | DNMT1 molecular beacon, Hinp1I cleavage, fluorescence | inhibition (reported as % activation of signal), % at 10 µM | actives 0.83% (n = 360,000) | AID 588458; in the data active = inhibition above about 50%
Target sequence (P26358 504-1616 limits assumed): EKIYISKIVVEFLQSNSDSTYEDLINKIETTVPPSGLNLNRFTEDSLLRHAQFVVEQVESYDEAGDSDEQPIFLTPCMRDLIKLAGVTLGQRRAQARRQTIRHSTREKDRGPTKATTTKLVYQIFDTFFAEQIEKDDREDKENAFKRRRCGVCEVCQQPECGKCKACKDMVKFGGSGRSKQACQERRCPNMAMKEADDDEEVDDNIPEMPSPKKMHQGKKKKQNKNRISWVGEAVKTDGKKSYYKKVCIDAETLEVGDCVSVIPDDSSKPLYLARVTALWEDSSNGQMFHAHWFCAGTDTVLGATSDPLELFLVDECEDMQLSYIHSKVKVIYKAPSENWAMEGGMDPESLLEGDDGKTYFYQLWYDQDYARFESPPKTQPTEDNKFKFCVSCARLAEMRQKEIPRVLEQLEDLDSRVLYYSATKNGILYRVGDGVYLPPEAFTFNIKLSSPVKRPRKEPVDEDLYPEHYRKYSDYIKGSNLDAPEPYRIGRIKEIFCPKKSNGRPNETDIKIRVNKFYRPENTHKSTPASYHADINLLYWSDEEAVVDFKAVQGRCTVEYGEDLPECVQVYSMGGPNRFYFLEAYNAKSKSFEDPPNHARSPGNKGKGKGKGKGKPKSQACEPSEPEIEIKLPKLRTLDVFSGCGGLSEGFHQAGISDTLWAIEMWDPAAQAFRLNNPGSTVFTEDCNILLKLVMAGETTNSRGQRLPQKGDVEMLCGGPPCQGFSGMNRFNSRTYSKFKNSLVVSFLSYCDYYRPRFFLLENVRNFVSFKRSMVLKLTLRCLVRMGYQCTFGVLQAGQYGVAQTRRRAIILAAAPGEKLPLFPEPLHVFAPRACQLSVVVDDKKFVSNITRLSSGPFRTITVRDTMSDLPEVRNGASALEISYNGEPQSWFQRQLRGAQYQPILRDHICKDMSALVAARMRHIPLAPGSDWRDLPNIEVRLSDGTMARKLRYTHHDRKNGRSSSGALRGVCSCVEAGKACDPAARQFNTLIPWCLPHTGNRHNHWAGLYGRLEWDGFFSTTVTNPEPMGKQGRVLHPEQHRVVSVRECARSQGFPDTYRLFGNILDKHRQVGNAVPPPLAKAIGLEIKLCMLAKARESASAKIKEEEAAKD
LMPTP block = LMPTP (human) inhibition; inhibition, % at 20 µM; P24666; actives 0.22% (n = 360,000); recombinant LMPTP-A, OMFP fluorogenic substrate, fluorescence intensity; AID 651560;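 active = compounds that cut the enzyme signal by at least half of the control window in the single-dose screen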;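 note: plate controls were DMSO wells with enzyme plus substrate for no effect and substrate without enzyme for full effect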
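Material: LMPTP-A; amount: 0.625 nM enzyme; doses: single 20 µM dose; times: reaction 50 min, room temperature, dark; technique: fluorescence intensity of OMFP turnover product; benchmarks: no-enzyme and uninhibited controls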
Scp-1 inhibitor = blocks human Scp-1 phosphatase activity. Recombinant Scp1, phosphopeptide, malachite green phosphate absorbance. inhibition, % at 20 µM. actives 0.88% (n = 340,000). AID 493091;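 active = inhibition above about 50% at 20 µM, limit read from the data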;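 note: plate controls were DMSO wells with enzyme for no effect and wells lacking enzyme for full effect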
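Material: truncated SCP-1 phosphatase (76-261aa) / Buffer or medium: 50 mM Tris acetate pH 5.5, 0.005% Tween-20, 10 mM MgCl2 / Compound dosing: one concentration, 20 µM, with 1.0% DMSO / Incubation: 45 min room-temperature reaction, 5 min colour, 30 min stabiliser / Detection: colorimetric free-phosphate detection, absorbance 630 nm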
SUMO1 PPI mod = alters human SUMO1 binding to SIM partners; SUMO1 binding to a labelled peptide, TR-FRET, 1 h; AID 602429; inhibition, % at 20 µM; actives 0.33% (n = 360,000); in the data active = inhibition above about 37%
STEP block = blocks human striatal-enriched tyrosine phosphatase; P54829; recombinant STEP, OMFP fluorogenic substrate, fluorescence; inhibition, % at 20 µM; actives 0.25% (n = 360,000); AID 588621;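 active = inhibition at 20 µM, scaled per plate between control wells, above about 37%, limit read from the data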;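 note: 0% = DMSO with enzyme and substrate and 100% = substrate only without enzyme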
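System: STEP phosphatase, cell-free reaction; Buffer or medium: Bis-Tris pH 6.0 buffer with DTT, detergent; Incubation: 20 min at room temperature, dark; Measured by: fluorescence, 480/540 nm.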
F508del corr = correctors of CFTR F508del function in bronchial epithelial cells; CFBE cells, YFP halide quenching; stimulated with forskolin plus potentiator P3; % fluorescence drop versus neutral controls; activity (quench increase), % at 7.58 µM; actives 0.36% (n = 350,000); AID 720511;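 active = mean added fluorescence quench of at least 8% versus neutral control, with both replicates also reaching 8%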;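 note: cells transiently co-express mutant CFTR-F508del with the halide-sensitive YFP; corrector assay measuring rescue of mutant channel to the surface after 24 h compound exposure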
Scp1 confirm = Scp-1 (human) inhibition, single-dose confirmed; shares compounds with Scp-1 inhibitor; recombinant SCP-1 catalytic domain, phosphate release, malachite green absorbance; inhibition, % at 20 µM; actives 61% (n = 2,500); AID 540281;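 note: plate controls were DMSO with enzyme for no effect and buffer wells lacking enzyme for full effect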
MG interference = colorimetric interference in Scp-1 counter-screen; AID 540313; apparent inhibition (interference), % at 20 µM; 2,500 tested, under 10 active; shares compounds with Scp-1 inhibitor; Colorimetric interference counterscreen, malachite green absorbance 630 nm;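 note: compounds added after enzyme reaction finished so only phosphate colour detection is probed; plate controls were DMSO wells with completed Scp-1 reaction for no effect and substrate wells lacking enzyme for full effect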
Scp-1 Tm shift = validation of human Scp-1 inhibitors by thermal shift binding; shares compounds with Scp-1 inhibitor; Recombinant SCP1, Sypro Orange thermal shift Tm; thermal shift relative to vanadate control, % at 40 µM; actives 25% (n = 1,500); AID 540329;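 active = substances whose mean melting-temperature shift, as a percentage of the reference inhibitor's shift, reaches about 5.3%, limit read from the data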;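 note: 0% = Tm of DMSO wells and 100% = Tm with sodium orthovanadate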
Numbers without * were called inactive. Sampled rows, rich in hits. Any-hit rate of the full collection: about 1.6%.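 Rule for the calls, unless noted: active = inhibition of at least 30% at 20 µM; inactive = the rest.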

`COc1ccc(S(=O)(=O)N2CCCC2)cc1C(C)C` gave DNMT1 inh -1, LMPTP block 0, Scp-1 inhibitor 53*, SUMO1 PPI mod -3, STEP block -1, F508del corr -3, Scp1 confirm -10 and MG interference -14.
CC1=NNC(=O)C1CCC(=O)N/N=C(\C)c1ccccc1 (stereo not drawn) was read as DNMT1 inh 0, LMPTP block 0, Scp-1 inhibitor 5, SUMO1 PPI mod -15, STEP block 5, F508del corr 1, Scp1 confirm -3 and MG interference -7.
CCOC(=O)c1ccc(/C=C2/C=C(c3ccccc3)N(c3ccc(Cl)c(C(=O)O)c3)C2=O)cc1 was read as DNMT1 inh 35, LMPTP block 1, Scp-1 inhibitor 52*, SUMO1 PPI mod 27, STEP block -3, Scp1 confirm 72*, MG interference -13 and Scp-1 Tm shift -6.
`Cc1ccc(C(=O)N/C(=C\c2ccco2)C(=O)NCCN2CCOCC2)cc1` gave DNMT1 inh 0, LMPTP block -2, Scp-1 inhibitor 75*, SUMO1 PPI mod -4, STEP block -1, F508del corr 1, Scp1 confirm -18 and MG interference -16.
Screening COC(=O)c1cc(O)cc(OC)c1C(=O)c1c(O)cc(C)cc1O returned DNMT1 inh -2, LMPTP block 1, Scp-1 inhibitor 58*, SUMO1 PPI mod 8, STEP block -2, F508del corr 2, Scp1 confirm 31*, MG interference -18 and Scp-1 Tm shift 1.
For Nc1cc(=O)[nH]c(SCC(=O)Nc2cc(Cl)cc(Cl)c2)n1 the results were DNMT1 inh -7, LMPTP block -1, Scp-1 inhibitor -11, SUMO1 PPI mod 2, STEP block -1, Scp1 confirm -6 and MG interference -3.
Screening Cn1c(=O)c(NC(=O)c2ccccc2)c2n(c1=S)CCCCC2 returned DNMT1 inh 9, LMPTP block -1, Scp-1 inhibitor 55*, SUMO1 PPI mod 2, STEP block -2, Scp1 confirm 36*, MG interference -14 and Scp-1 Tm shift -20.
`Cc1ccc(NC(=O)CN2C(=O)CSc3ccc(S(=O)(=O)N4CCCCC4)cc32)cc1` gave DNMT1 inh -3, LMPTP block 2, Scp-1 inhibitor 56*, SUMO1 PPI mod 2, STEP block -2, F508del corr -3, Scp1 confirm 57*, MG interference -13 and Scp-1 Tm shift 47*.
For C[C@@H](NC(=O)C[C@H]1C[C@@H]2c3cc(NC(=O)C4CCOCC4)ccc3O[C@@H]2[C@@H](CO)O1)c1ccccc1 the results were F508del corr 2.
CNC[C@H]1Oc2ccc(NC(=O)C3CC3)cc2CC(=O)N([C@H](C)CO)C[C@H]1C was read as F508del corr -3.
O=C(/C=C/c1ccc(Cl)c([N+](=O)[O-])c1)Nc1ccc(NC(=O)c2ccco2)cc1 was read as DNMT1 inh 10, LMPTP block 1, Scp-1 inhibitor -1, SUMO1 PPI mod 1, STEP block 0 and F508del corr 2.
For O=C(C[C@H]1C=C[C@H](NC(=O)Nc2ccccc2)[C@@H](CO)O1)NCc1cccc(F)c1 the results were F508del corr -3.
For [O-][n+]1cccc2c(Br)cc(Br)c(O)c21 the results were DNMT1 inh -8, LMPTP block 5, Scp-1 inhibitor 2, SUMO1 PPI mod 8, STEP block 5 and F508del corr 1.
For CCNC(=O)[C@H]1[C@H](CO)[C@H]2Cn3c(cccc3=O)[C@@H]1N2CCC(F)(F)F the results were F508del corr -1.
`NC1=NC(=O)C(=Cc2ccccc2)S1` gave DNMT1 inh -5, LMPTP block 0, Scp-1 inhibitor 2, SUMO1 PPI mod -26, STEP block 2 and F508del corr 1.
CC1CC(C)CN(C(=O)c2ccc3c(c2)N(Cc2ccccc2)CCS3)C1 (stereo not drawn) was read as DNMT1 inh -2, LMPTP block 5, Scp-1 inhibitor 79*, SUMO1 PPI mod 2, STEP block 2, Scp1 confirm 0 and MG interference -13.
`CC(C)OC(=O)C1C2C=CC3(CN(Cc4cccs4)C(=O)C13)O2` (stereo not drawn) gave DNMT1 inh 1, LMPTP block -1, Scp-1 inhibitor 68*, SUMO1 PPI mod -3, STEP block -1, Scp1 confirm -12 and MG interference -10.
Screening CS(=O)(=O)N1Cc2cc(C(=O)NCC3CC3)nc(-c3cccc(-c4cncnc4)c3)c2[C@@H]1CCO returned F508del corr -1.
Screening Cc1cccc(-c2nc(S(=O)(=O)c3ccccc3)c(N3CCOCC3)o2)c1 returned DNMT1 inh -4, LMPTP block 1, Scp-1 inhibitor 54*, SUMO1 PPI mod 6, STEP block -1, F508del corr -2, Scp1 confirm 0 and MG interference 4.
Screening CN(C)CC#Cc1ccc([C@H]2[C@H](CO)N3C(=O)CN(C(=O)c4ccccc4)C[C@@H]23)cc1 returned F508del corr -5.
`O=C(Nc1ccc2c(c1)C(=O)NC2=O)c1ccccc1` gave DNMT1 inh 0, LMPTP block -18, Scp-1 inhibitor -6, SUMO1 PPI mod -21, STEP block 0 and F508del corr 4.

Compound activity deposited in PubChem by several laboratories.
